Laboratory results as given in ChEMBL document CHEMBL1275286, “Synthesis of the steroidal glycoside (25R)-3β,16β-diacetoxy-12,22-dioxo-5α-cholestan-26-yl β-D-glucopyranoside and its anti-cancer properties on cervicouterine HeLa, CaSki, and ViBo cells” (Eur J Med Chem, 2010).
The source made the active and inactive calls. The calls are words filed in the database; no cut-off is given here.

Columns and labels:
Ca-Ski [1] = assay: Induction of apoptosis in human CaSki cells assessed as DNA fragmentation at IC50 after 24 hrs by TUNEL assay; format: functional, cell-based
Procedure, shortened: (§1)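 Cells on coverslips treated at IC50 for 24 h, with ethanol (10 μL/mL) as control. Fixed in 2% formaldehyde 20 min, permeabilized with 0.05% Triton X-100 for 5 min at 4 °C. TdT labeling with biotin-dUTP for 1 h at 37 °C, detected with rhodamine-streptavidin, DAPI counterstain. Fluorescence microscopy; representative of three independent assays.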

ViBo [2] = assay: Induction of apoptosis in human ViBo cells assessed as DNA fragmentation at IC50 after 24 hrs by TUNEL assay; format: functional, cell-based; procedure, shortened: as §1
HeLa [3] = assay: Induction of apoptosis in human HeLa cells assessed as DNA fragmentation at IC50 after 24 hrs by TUNEL assay; format: functional, cell-based; procedure, shortened: as §1
ViBo [4] = assay: Induction of apoptosis in human ViBo cells assessed as caspase 3 activation at 65 uM after 24 hrs by immunocytochemistry; format: functional, cell-based
Procedure, shortened: (§2)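 Seeded at […] in RPMI-1640 with 5% NCS for 24 h, then treated with 42 or 65 μM. Fixed in formaldehyde, permeabilized in 0.5% Triton X-100, blocked. Rabbit polyclonal anti-active caspase-3 (1:50), then FITC goat anti-rabbit (1:200), DAPI counterstain. Epifluorescence microscopy; representative of three independent assays.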

ViBo [5] = assay: Induction of apoptosis in human ViBo cells assessed as caspase 3 activation at 42 uM after 24 hrs by immunocytochemistry; format: functional, cell-based; procedure, shortened: as §2
Ca-Ski [6] = assay: Induction of apoptosis in human CaSki cells assessed as caspase 3 activation at 42 uM after 24 hrs by immunocytochemistry; format: functional, cell-based; procedure, shortened: as §2
Ca-Ski [7] = assay: Induction of apoptosis in human CaSki cells assessed as caspase 3 activation at 65 uM after 24 hrs by immunocytochemistry; format: functional, cell-based; procedure, shortened: as §2
HeLa [8] = assay: Induction of apoptosis in human HeLa cells assessed as caspase 3 activation at 42 uM after 24 hrs by immunocytochemistry; format: functional, cell-based; procedure, shortened: as §2
ViBo [9] = assay: Induction of apoptosis in human ViBo cells assessed as chromatin condensation at 42 uM after 24 hrs by DAPI staining; format: functional, cell-based
HeLa [10] = assay: Induction of apoptosis in human HeLa cells assessed as caspase 3 activation at 65 uM after 24 hrs by immunocytochemistry; format: functional, cell-based; procedure, shortened: as §2
HeLa [11] = assay: Induction of apoptosis in human HeLa cells assessed as chromatin condensation at 65 uM after 24 hrs by DAPI staining; format: functional, cell-based
Ca-Ski [12] = assay: Induction of apoptosis in human CaSki cells assessed as chromatin condensation at 65 uM after 24 hrs by DAPI staining; format: functional, cell-based
[13] = Cell cycle arrest in human ViBo cells assessed as accumulation at G1 phase at 65 uM after 24 hrs by flow cytometry; format: functional, cell-based; settings: 42 uM, in the assay text read “at 42 uM” for “at 65 uM”
Procedure, shortened: (§3)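 Seeded at 10^5 cells/mL and grown 24 h, then exposed to 42 or 65 μM for 24 h, with ethanol as control. Harvested with versene, fixed and permeabilized in 50% methanol/PBS, treated with RNase (2.5 U/mL), stained with propidium iodide (0.2 μg/mL). Flow cytometry gave % DNA distribution by phase; Student's t-test versus ethanol.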

Ca-Ski [14] = assay: Cell cycle arrest in human CaSki cells assessed as accumulation at G2/M phase at 65 uM after 24 hrs by flow cytometry; format: functional, cell-based; procedure, shortened: as §3
[15] = Cell cycle arrest in human ViBo cells assessed as accumulation at G1 phase at 42 uM after 24 hrs by flow cytometry; format: functional, cell-based; procedure, shortened: as §3
HeLa [16] = assay: Cell cycle arrest in human HeLa cells assessed as accumulation at S phase at 65 uM after 24 hrs by flow cytometry; format: functional, cell-based; procedure, shortened: as §3
Ca-Ski [17] = assay: Cell cycle arrest in human CaSki cells assessed as accumulation at G2/M phase at 42 uM after 24 hrs by flow cytometry; format: functional, cell-based; settings: 65 uM, in the assay text read “at 65 uM” for “at 42 uM”; procedure, shortened: as §3
HeLa [18] = assay: Cell cycle arrest in human HeLa cells assessed as accumulation at S phase at 42 uM after 24 hrs by flow cytometry; format: functional, cell-based; settings: 65 uM, in the assay text read “at 65 uM” for “at 42 uM”; procedure, shortened: as §3
Ca-Ski [19] = assay: Cytotoxicity against human CaSki cells assessed as LDH release at IC50 after 24 hrs by spectrophotometry; format: functional
Procedure, shortened: (§4)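 7500 cells/well grown 24 h, then exposed for 24 h to the line's IC50 concentration or to ethanol (10 μL/mL). LDH in the supernatant read by INT-formazan at 500 nm, expressed against Triton X-100 lysis set as 100%. Mean ± S.D. of three independent experiments with three repetitions; Student's t-test.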

[20] = Cytotoxicity against human ViBo cells assessed as LDH release at IC50 after 24 hrs by spectrophotometry; format: functional; procedure, shortened: as §4
HeLa [21] = assay: Cytotoxicity against human HeLa cells assessed as LDH release at IC50 after 24 hrs by spectrophotometry; format: functional; procedure, shortened: as §4
Ca-Ski [22] = assay: Antiproliferative activity human CaSki cells after 24 hrs by crystal violet staining; format: functional, cell-based
Procedure, shortened: (§5)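 Cells kept in RPMI-1640 with 5% newborn calf serum, 37 °C, 5% CO2, in exponential growth. 7500 cells/well seeded and grown 24 h, then exposed to a range of concentrations with ethanol as vehicle (1% in controls). Crystal violet staining after 24 h, absorbance at 590 nm; IC50 from dose–response curves.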

[23] = (§6) Antiproliferative activity human ViBo cells after 24 hrs by crystal violet staining; format: functional, cell-based; procedure, shortened: as §5
ViBo [24] = assay: as §6; format: functional, cell-based; procedure, shortened: as §5
HeLa [25] = assay: Antiproliferative activity human HeLa cells after 24 hrs by crystal violet staining; format: functional, cell-based; procedure, shortened: as §5
[26] = Antiproliferative activity non-tumor human cervical fibroblast at 65 uM after 24 hrs by crystal violet staining
Procedure, shortened: (§7)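 Primary fibroblasts from hysterectomy cervix explants of patients without malignant disease. Tissue digested with 0.05% trypsin at 37 °C, cultured in RPMI-1640 with 10% NCS, adherent cells subcultured. Exposed to 42 or 65 μM, with 1% ethanol in controls. Cell number by crystal violet staining.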

[27] = Antiproliferative activity non-tumor human cervical fibroblast at 42 uM after 24 hrs by crystal violet staining; procedure, shortened: as §7
[28] = Effect on enriched human lymphocyte proliferation at 42 uM after 72 hrs by CSFE staining; format: cell-based
Procedure, shortened: (§8)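 PBMCs from healthy donors' heparinized blood isolated on a Hypaque gradient; adherent cells removed after 1 h. Labeled with 12 μM CFSE (final) for 15 min at room temperature, quenched with NCS, washed. Plated at 2×10^5 cells/well, unstimulated, PHA-stimulated or treated (42 or 65 μM), five replicates, 72 h at 37 °C.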

[29] = Effect on enriched human lymphocyte proliferation at 65 uM after 72 hrs by CSFE staining; format: cell-based; procedure, shortened: as §8
[30] = Cytotoxicity against human lymphocytes assessed as LDH release at IC50 after 72 hrs by spectrophotometry; settings: lymphocyte

In the case of CC(=O)O[C@H]1CC[C@@]2(C)[C@@H](CC[C@@H]3[C@@H]2CC(=O)[C@]2(C)[C@@H]([C@H](C)C(=O)CC[C@@H](C)CO[C@@H]4O[C@H](CO)[C@@H](O)[C@H](O)[C@H]4O)[C@@H](OC(C)=O)C[C@@H]32)C1, the Activity (Ca-Ski [1]) is reported as “Active”, the Activity (ViBo [2]) is reported as “Active” and the Activity (HeLa [3]) is reported as “Active”. The Activity (ViBo [4]) was “Active”, the Activity (ViBo [5]) was “Active” and the Activity (Ca-Ski [6]) was “Active”. For the same molecule, the Activity (Ca-Ski [7]) was “Active”, the Activity (HeLa [8]) was “Active” and the Activity (ViBo [9]) was “Active”. The Activity (HeLa [10]) was “Active”, the Activity (HeLa [11]) was “Active” and the Activity (Ca-Ski [12]) was “Active”. The Activity [13] was “Active”, the Activity (Ca-Ski [14]) was “Active” and the Activity [15] was “Active”. For the same molecule, the Activity (HeLa [16]) was “Active”, the Activity (Ca-Ski [17]) was “Active” and the Activity (HeLa [18]) was “Active”. It also gave an Activity (Ca-Ski [19]) of 17%, an Activity [20] of 3% and an Activity (HeLa [21]) of 13%. The Activity (Ca-Ski [22]) was “Dose-dependent effect”, the IC50 (Ca-Ski [22]) was 65 µM and the IC50 [23] was 42 µM. The Activity (ViBo [24]) was “Dose-dependent effect”, the Activity (HeLa [25]) was “Dose-dependent effect” and the IC50 (HeLa [25]) was 65 µM. It also gave an Activity [26] of under 20%, an Activity [27] of under 20% and an Activity [28] of 73.88%. For the same molecule, the Activity [29] was 71.06% and the Activity [30] was “Non-toxic”.

CC(=O)O[C@H]1CC[C@@]2(C)[C@@H](CC[C@@H]3[C@@H]2CC(=O)[C@]2(C)[C@@H]([C@H](C)C(=O)CC[C@@H](C)CO)[C@@H](OC(C)=O)C[C@@H]32)C1 gave an Activity (Ca-Ski [19]) of 28%.
